# Hits are enriched below; roughly 2.1% of the tested compounds scored in any of these assays.
# CCR6 antagonist – CCR6 (human) receptor antagonism; CHO-K1 CCR6 PathHunter beta-arrestin, luminescence, CCL20-stimulated; inhibition, % at 20 µM; actives 0.49% (n = 340,000); AID 493098;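 active = compounds whose inhibition of the agonist-driven luminescence signal at 20 µM reaches about 50%, limit read from the data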;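 note: cells stimulated with CCL20 at 14 nM final; plate controls were DMSO with CCL20 for no effect and DMSO without agonist for full effect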
# CXCR6 block – inhibitors of human CXCR6 receptor. actives 0.36% (n = 360,000). O00574. CHO-K1 PathHunter CXCR6 beta-arrestin, luminescence. inhibition, % at 20 µM. AID 602244; in the data active = inhibition above about 34%, passing the limit was not always enough;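 note: antagonist mode with CXCL16 agonist at 10 nM final; 0% = 10 nM CXCL16 with DMSO and 100% = unstimulated wells without agonist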
# HTR2A ag – mouse HTR2A agonism via beta-arrestin recruitment | CHO-K1 mHTR2A beta-arrestin complementation, luminescence; percent of 30 µM serotonin response | activation, % at 7.6 µM | AID 624169 | actives 0.66% (n = 360,000) | P35363;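 active = activation above a run cutoff, the mean activation of all tested compounds plus 3 SD, cut at about 14% in these data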;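 note: 0% = plate median of compound wells and 100% = 30 µM serotonin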
# Target sequence (P35363 whole entry, looked up): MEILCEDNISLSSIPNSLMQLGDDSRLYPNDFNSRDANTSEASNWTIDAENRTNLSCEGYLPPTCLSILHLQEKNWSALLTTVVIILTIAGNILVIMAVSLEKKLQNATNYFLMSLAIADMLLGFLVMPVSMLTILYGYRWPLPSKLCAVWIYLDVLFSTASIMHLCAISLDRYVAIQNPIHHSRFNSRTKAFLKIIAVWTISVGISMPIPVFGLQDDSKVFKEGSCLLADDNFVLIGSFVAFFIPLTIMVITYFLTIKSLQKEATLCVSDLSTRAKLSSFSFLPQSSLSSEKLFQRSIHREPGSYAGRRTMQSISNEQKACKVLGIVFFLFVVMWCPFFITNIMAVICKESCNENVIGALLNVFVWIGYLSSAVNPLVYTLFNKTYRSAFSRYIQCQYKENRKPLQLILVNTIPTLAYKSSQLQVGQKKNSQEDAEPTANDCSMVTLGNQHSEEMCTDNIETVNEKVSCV
# APJ antagonist – APJ receptor antagonism; CHO-K1 APJ beta-arrestin complementation, luminescence; inhibition, % at 20 µM; actives 0.32% (n = 330,000); AID 2521;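 active = inhibition above about 40% at 20 µM, limit read from the data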;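 note: cells challenged with 10 nM apelin-13 agonist together with compound; plate controls were apelin-13 plus DMSO wells for no effect and DMSO wells lacking apelin-13 for full effect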
# EBI2 block – EBI2 (human) antagonism; P32249; EBI2 beta-arrestin recruitment, luminescence, 7a,25-OHC stimulated; inhibition, % at 5 µM; actives 0.81% (n = 360,000); AID 651636; in the data active = inhibition above about 38%;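 note: enzyme fragment complementation signal reports receptor beta-arrestin coupling in cells; 0% = agonist plus DMSO wells and 100% = wells without agonist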
# APJ ag – activates the human apelin receptor APJ; P35414; CHO-K1 APJ PathHunter beta-arrestin, luminescence; 0% DMSO wells, 100% apelin; activation, % at 20 µM; actives 0.11% (n = 330,000); AID 2520;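 active = activation more than six SD over the plate average, tested at 20 µM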;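 note: 0% = DMSO alone and 100% = apelin-13 at 10 nM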
#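 Test system: CHO-K1 APJ beta-arrestin complementation cell line. Amount: cell density 1000 per well. Controls: DMSO negative, 10 nM Apelin-13 positive. Signal: luminescent beta-gal fragment complementation, chemiluminescent substrate. Read-out basis: agonist-driven arrestin binding to APJ. Timing: compound stimulation 90 min at 25 °C, detection 60 min.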
# APJ ag confirm – APJ receptor agonism confirmation. AID 2764. activation, % at 20 µM. shares compounds with APJ ag. actives 10% (n = 310). CHO-K1 APJ PathHunter beta-arrestin, luminescence;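 active = activation above 40%, taking the highest of four retests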;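 note: plate controls were DMSO wells for no effect and apelin-13 at 10 nM for full effect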
# Numbers without * were called inactive; . = no result shown.
SMILES,CCR6 antagonist,CXCR6 block,HTR2A ag,APJ antagonist,EBI2 block,APJ ag,APJ ag confirm
COc1ccccc1N=C(C)C1=C(O)CC(c2ccccc2)CC1=O (stereo unspecified),15,5,-3,25,-19,-4,.
O=C(Nc1ccc(N2CCN(C(=O)c3cccs3)CC2)cc1)c1ccc([N+](=O)[O-])o1,.,0,-2,-94,13,29*,6
c1ccc(CNc2nc(NCc3ccccc3)c3ccccc3n2)cc1,-3,-2,-8,-17,-12,28*,24
O=[N+]([O-])c1ccc(/C=N/n2c(COc3ccccc3)n[nH]c2=S)cc1,17,2,0,-19,8,14*,8
O=C1CN(C(=O)/C=C/c2ccc(Cl)cc2)c2ccccc2N1,2,2,-7,-6,25,2,.
O=C(NC1CCCCC1)c1cc2ccccc2cc1O,-7,-9,-1,-54,-8,13*,12
CCOc1cc2[nH]c(=S)n(CCN3CCC(C)CC3)c(=O)c2cc1OCC,14,-2,-4,-1,0,27*,13
Cc1ccc(NC(=S)N2CCC(c3ccc(C)cc3)C2)cc1 (stereo unspecified),-4,7,-1,11,17,-2,.
O=C(CCCOc1ccc(Cl)cc1Cl)NCc1ccccn1,8,-4,5,0,2,-2,.
O=C(COC(=O)c1ccc2c(c1Cl)C(=O)c1ccccc1C2=O)NC1CC1,-18,-24,1,-29,-9,13*,25
N/C(=N\OC(=O)c1cc(Br)ccc1Cl)c1cccnc1,-16,-18,-3,-105,-21,11*,28
CC(=O)Nc1ccc(Nc2nc(-c3sc(C)nc3C)cs2)cc1,5,-4,-2,-17,1,5,.
COc1ccc(-c2nc(-c3ccc(NC(=O)c4ccc(Br)o4)cc3)no2)cc1OC,3,-4,11,-13,-29,47*,11
Cc1ccc(C(=O)C2CCN(CC(=O)NCc3ccc(F)cc3)CC2)cc1,5,3,-12,-21,10,-2,.
CC(C)C(NC(=O)C1CCCCC1)C(=O)NCc1ccccn1 (stereo unspecified),1,2,-2,14,3,-4,.
COc1cc(/C=C/c2cccc[n+]2C)ccc1OCC(=O)Nc1cccc(Cl)c1,-5,0,-10,9,-3,-3,.
COC(=O)c1ccc(-c2cc(CC3(C(=O)OC)CCN(C(=O)OC(C)(C)C)CC3)on2)cc1,-10,-31,-1,-26,-13,36*,20
Fc1ccc(-c2csc3ncnc(N4CCN(Cc5ccccc5)CC4)c23)cc1,23,-17,-1,6,8,18,.
COc1cc(C(=O)c2nccc3cc(OC)c(OC)cc23)c([N+](=O)[O-])cc1OC,-4,-2,3,-11,-23,14*,4
CCCSc1nc(O)c(C2OC(=O)c3c2ccc(OC)c3OC)c(=O)n1-c1ccccc1 (stereo unspecified),10,6,-3,10,6,23*,39
CCc1ccc(OCC(=O)NCCN(C)C)c(Br)c1,6,3,-10,9,-12,-5,.
Cn1cccc1/C=N/NC(=O)c1ccccn1,2,-2,3,4,-5,-5,.
COc1ccc(CCN2CCC(Nc3nc4ccccc4n3Cc3ccc(F)cc3)CC2)cc1,4,1,3,18,-2,32*,17
COc1ccc(Nc2ccnc3ccccc23)cc1,-6,-8,0,4,8,-4,.
Fc1ccc2[nH]c3c(N4CCN(c5ccccc5)CC4)ncnc3c2c1,-3,1,1,-10,-6,14*,26
SMILES,CCR6 antagonist,CXCR6 block,HTR2A ag,APJ antagonist,EBI2 block,APJ ag,APJ ag confirm
N/C(=N\OC(=O)c1cc(-c2ccccc2)nc2ccccc12)c1ccc(Cl)cc1,-16,-12,1,-16,-6,16*,20
N/C(Cc1ccccc1)=N\OC(=O)c1cccc2ccccc12,6,-26,0,-33,15,12*,37
N#Cc1ccc(NC(=O)Nc2ccc(Oc3ccc(NC(=O)Nc4ccc(C#N)cc4)cc3)cc2)cc1,-14,-16,-1,-59,-33,19*,36
CCC(=O)Nc1ccc(N2CCN(C(=O)c3cccs3)CC2)cc1,-3,-4,-1,10,-15,-4,.
CC(C)(C)OC(=O)N1CCC[C@H]1c1nnc(SCC(=O)Nc2cccc(Cl)c2)o1,8,-14,-1,18,-5,1,.
CCNc1nc(NC(C)C)nc(N(C#N)C(C)C(=O)N(C)C)n1 (stereo unspecified),12,6,2,11,-16,-4,.
CC(=O)Nc1ccc(NC(=O)COC(=O)c2ccc([N+](=O)[O-])o2)cc1,3,-24,3,-22,-12,12*,11
COc1ccc(NC2=CC(c3ccc(OC)c(OC)c3)N(c3ccc(OC)cc3)C2=O)cc1 (stereo unspecified),11,-4,2,1,14,-3,.
Cn1c(N2CCOCC2)c(/C=N/OC(=O)c2ccc(F)cc2)c2ccccc21,1,-6,-2,-48,0,17*,39
O=C(Nc1cc(Cl)ccc1N1CCOCC1)c1ccc(Br)o1,5,4,5,4,0,-2,.
CCSc1nc(O)c(CC)c(=O)n1C(C)CC (stereo unspecified),-25,-3,2,-19,-1,39*,61*
CCc1ccc2nc(Nc3nc(COC)cc(=O)[nH]3)nc(C)c2c1,17,-1,1,13,-2,-1,.
CC(C)(C)OC(=O)[C@H]1[C@H](c2ccc([N+](=O)[O-])cc2)C2(C(=O)c3ccccc3C2=O)C2c3ccccc3C=NN21 (stereo partly specified),17,2,-3,-2,9,43*,44*
N=c1c(C(=O)NC2CCCCC2)cc2c(=O)n3ccccc3nc2n1CCc1ccccc1,19,2,-3,-8,10,20*,-2
CC(C)C(=O)N1CCN(c2ccc(NC(=O)COc3ccccc3[N+](=O)[O-])cc2)CC1,-6,-5,12,-21,-15,16*,54*
CCCCNC(=O)C(=O)NCc1ccncc1,-16,1,4,9,-5,4,.
Clc1cccc(Cl)c1CSc1nnc(-c2ccncc2)s1,-17,-8,1,-18,-53,70*,27
O=C(/C=C1\OCc2ccccc21)OCc1ccccc1,.,.,-5,.,8,.,.
Cc1ccc(Nc2nc(NCc3ccco3)c3ccccc3n2)cc1,-18,-5,-11,-36,-22,14*,19
